{"data": "Measured values from different studies", "note": "Compare with care: the assays were run in different laboratories."}
{"SMILES": "Cc1ccn2c(C(=O)N3CCN(CCn4cc(-c5ccc(C(C)(C)C)cc5)nn4)CC3)c(C)nc2c1", "organism": "Leishmania major", "assay": "parasite growth, resazurin", "setting": "72 h, promastigote", "quantity": "IC50", "result": "15.1 µM"}
{"SMILES": "CN(C)N1C(=O)c2ccccc2C1CB1OC(C)(C)C(C)(C)O1 (stereo not drawn)", "organism": "Leishmania major", "assay": "parasite growth", "setting": "promastigote", "quantity": "IC50", "result": "238 µM"}
{"SMILES": "CCCCCCCCCc1cn(CCN2CCN(C(=O)c3c(C)nc4cc(C)ccn34)CC2)nn1", "organism": "Leishmania major", "assay": "parasite growth, resazurin", "setting": "72 h, promastigote", "quantity": "IC50", "result": "38.5 µM"}
{"SMILES": "COc1ccc(-c2nc3ccccc3[nH]2)cc1O", "organism": "Enterococcus faecalis", "assay": "microbial growth, broth dilution", "test system": "ATCC29212", "quantity": "MIC", "result": "64 µg/mL"}
{"SMILES": "Cc1ccc(C)n1-c1ccc(-c2nnc(S)s2)cc1", "organism": "Enterococcus faecalis", "assay": "microbial growth, broth dilution", "test system": "ATCC14506", "setting": "18 h", "quantity": "MIC", "result": "1 µg/mL"}
{"SMILES": "Cc1nc2ccc(Cl)cn2c1C(=O)N1CCN(Cc2cn(-c3ccccc3Cl)nn2)CC1", "organism": "Leishmania major", "assay": "parasite growth, resazurin", "setting": "72 h, promastigote", "quantity": "IC50", "result": "91.5 µM"}
{"SMILES": "N=C(NCCCCCCNC(=N)NC(=N)Nc1ccc(Cl)cc1)NC(=N)Nc1ccc(Cl)cc1", "organism": "Acanthamoeba griffini", "assay": "parasite growth, resazurin", "setting": "96 h", "quantity": "IC50", "result": "7.38 µM"}
{"SMILES": "Cc1ccc2nc(-c3ccc(N(C)C)cc3)[nH]c2c1", "organism": "Enterococcus faecalis", "assay": "microbial growth, broth dilution", "test system": "ATCC29212", "quantity": "MIC", "result": "64 µg/mL"}
{"SMILES": "C[C@@H]1[C@H](O)[C@@H](C)/C=C/C=C/C=C/C=C/C=C/C=C/C=C/[C@H](O[C@@H]2O[C@H](C)[C@@H](O)[C@H](N)[C@@H]2O)C[C@@H]2O[C@](O)(C[C@@H](O)C[C@@H](O)[C@H](O)CC[C@@H](O)C[C@@H](O)CC(=O)O[C@H]1C)C[C@H](O)[C@H]2C(=O)O", "organism": "Aspergillus fumigatus", "assay": "microbial killing", "test system": "ATCC204305", "quantity": "MFC", "result": "2.57 µM"}
{"SMILES": "CCCCCCCCCCCCCCCCOP(=O)([O-])OCC[N+](C)(C)C", "organism": "Leishmania major", "assay": "parasite growth, resazurin", "setting": "72 h, promastigote", "quantity": "IC50", "result": "12.6 µM"}
{"SMILES": "CC1=NN(CNc2ccc(C(=O)O)cc2)C(=O)C1=NNn1c(-c2ccccc2)nc2ccccc2c1=O", "organism": "Aspergillus fumigatus", "assay": "microbial growth, broth dilution", "quantity": "MIC", "result": "50.5 µM"}
{"SMILES": "CC1(C)OB(CC2c3ccccc3C(=O)N2C2CCCCC2)OC1(C)C (stereo not drawn)", "organism": "Leishmania major", "assay": "parasite growth", "setting": "intracellular, amastigote", "quantity": "IC50", "result": "13.2 µM"}
{"SMILES": "CCc1ccc(-n2cc(CN3CCN(C(=O)c4c(C)nc5cc(C)ccn45)CC3)nn2)cc1", "organism": "Leishmania major", "assay": "parasite growth, resazurin", "setting": "72 h, promastigote", "quantity": "IC50", "result": "74.6 µM"}
{"SMILES": "Cc1ccc2nc(-c3ccncc3)[nH]c2c1", "organism": "Enterococcus faecalis", "assay": "microbial growth, broth dilution", "test system": "ATCC29212", "quantity": "MIC", "result": "64 µg/mL"}
{"SMILES": "C#CCCCCCCCCC=CCC(O)CC(O)CO (stereo not drawn)", "organism": "Aspergillus fumigatus", "assay": "microbial growth, resazurin", "test system": "ATCC204305", "quantity": "IC50", "result": "> 8 µg/mL"}
{"SMILES": "Cc1ccc2nc(-c3ccccc3O)[nH]c2c1", "organism": "Enterococcus faecalis", "assay": "microbial growth, broth dilution", "test system": "ATCC29212", "quantity": "MIC", "result": "64 µg/mL"}
{"SMILES": "C[C@@H](c1ncncc1F)[C@](O)(Cn1cncn1)c1ccc(F)cc1F", "organism": "Acanthamoeba griffini", "assay": "parasite growth, resazurin", "setting": "96 h", "quantity": "IC50", "result": "0.29 µM"}
{"SMILES": "C=CCn1c(-c2ccc(Cl)c(Cl)c2)nc2ccccc21", "organism": "Enterococcus faecalis", "assay": "microbial growth, broth dilution", "test system": "ATCC29212", "quantity": "MIC", "result": "64 µg/mL"}
{"SMILES": "CC1=NN(CNc2ccccc2[N+](=O)[O-])C(=O)C1=NNn1c(-c2ccccc2)nc2ccccc2c1=O", "organism": "Aspergillus fumigatus", "assay": "microbial growth, broth dilution", "quantity": "MIC", "result": "50.4 µM"}
{"SMILES": "O=C(O)c1cn(C2CC2)c2cc(N3CCNCC3)c(F)cc2c1=O", "organism": "Enterococcus faecalis", "assay": "microbial growth, broth dilution", "test system": "ATCC29212", "quantity": "MIC", "result": "8 µg/mL"}
{"SMILES": "COc1cccc(-n2cc(CN3CCN(C(=O)c4c(C)nc5ccc(Cl)cn45)CC3)nn2)c1", "organism": "Leishmania major", "assay": "parasite growth, resazurin", "setting": "72 h, promastigote", "quantity": "IC50", "result": "112 µM"}
